What is called IC50 is the concentration needed to halve the response being measured. A higher IC50 goes with weaker potency. What is called Kd is the constant that tells how readily two partners part at equilibrium. Lower therefore signals tighter binding.

Bridge positions count the residues as written; N and C are the ends. Square brackets hold non-standard residues; d marks the D form. Peptide text beside a SMILES is read from it. Dab = NCC[C@H](N)C(=O)O

Experiment [1] addresses T1, IgG receptor FcRn large subunit p51 (Homo sapiens, UniProt P55899). Description: Inhibition of human IgG binding to soluble human FcRn by ELISA. In outline: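 Biotinylated soluble human FcRn immobilized on neutravidin plates, incubated with hIgG (3 nM, constant) and peptide at varying concentrations for 2 h at 37 °C. After washing, bound hIgG detected with peroxidase-conjugated hIgG-specific Fab fragments.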

Experiment [2] addresses T1, IgG receptor FcRn large subunit p51. Description: Binding affinity to human FcRn at pH 6 by surface plasmon resonance assay. In outline: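 Soluble human FcRn coupled to the dextran surface of a CM5 chip; peptide dilutions flowed over the chip. The equilibrium response at each dilution was plotted against concentration and fitted to a steady-state affinity model to give Kd.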
On the technique in general: In SPR one partner is held on a chip, and binding of the other changes the refractive index at the surface.

T1 sequence (P55899 whole entry, the tested form may be a part): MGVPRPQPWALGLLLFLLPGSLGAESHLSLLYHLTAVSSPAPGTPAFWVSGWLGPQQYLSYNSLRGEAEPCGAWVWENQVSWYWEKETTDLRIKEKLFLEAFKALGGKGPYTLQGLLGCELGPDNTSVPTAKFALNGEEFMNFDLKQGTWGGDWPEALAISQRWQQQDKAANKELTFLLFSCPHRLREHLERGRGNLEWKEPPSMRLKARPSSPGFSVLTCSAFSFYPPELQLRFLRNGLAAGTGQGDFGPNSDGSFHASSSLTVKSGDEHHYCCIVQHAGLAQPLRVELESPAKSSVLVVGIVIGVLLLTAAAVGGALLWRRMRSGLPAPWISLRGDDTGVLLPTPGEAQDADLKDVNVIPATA

As for `CC(C)C[C@H](NC(=O)[C@H](Cc1ccc(O)cc1)NC(=O)[C@@H]1CSSC[C@H](NC(=O)[C@H](Cc2ccccc2)NC(=O)[C@H](CO)NC(=O)[C@@H](N)CC(N)=O)C(=O)N[C@@H](CCCN=C(N)N)C(=O)NCC(=O)N[C@@H](CCCN=C(N)N)C(=O)N2CCC[C@H]2C(=O)NCC(=O)N[C@@H](Cc2cnc[nH]2)C(=O)N[C@@H](Cc2ccccc2)C(=O)NCC(=O)NCC(=O)N1)C(=O)N[C@@H](Cc1ccccc1)C(=O)O` (H-NSFCRGRPGHFGGCYLF-OH; disulfide 4-14), in experiment [1], the IC50 was found to be 33 µM. For the same compound, the Kd in experiment [2] was determined as 9.4 µM.
For `CC(C)C[C@H](NC(=O)[C@@H](C)NC(=O)CNC(=O)[C@H](Cc1ccccc1)NC(=O)[C@H](Cc1cnc[nH]1)NC(=O)CNC(=O)[C@@H](NC(=O)[C@@H](NC(=O)[C@H](Cc1ccccc1)NC(=O)[C@H](CCCN=C(N)N)NC(=O)[C@@H](N)CCC(N)=O)C(C)(C)S)[C@@H](C)O)C(=O)N[C@@H](Cc1ccc(O)cc1)C(=O)N1CCC[C@H]1C(=O)N[C@@H](CS)C(=O)N[C@@H](CC(N)=O)C(=O)NCC(=O)N1CCC[C@H]1C(=O)O`, in experiment [1], the IC50 is 2 µM. The compound further came in with a dissociation constant (Kd) in experiment [2] of 0.48 µM.
For `CC(C)C[C@@H](C(=O)N[C@@H](Cc1ccc(O)cc1)C(=O)N1CCC[C@H]1C(=O)N[C@@H](CS)C(=O)N[C@@H](CC(N)=O)C(=O)NCC(=O)N1CCC[C@H]1C(=O)O)N(C)C(=O)CNC(=O)[C@@H](C)NC(=O)[C@H](Cc1ccccc1)NC(=O)[C@H](Cc1cnc[nH]1)NC(=O)CNC(=O)[C@@H](NC(=O)[C@@H](NC(=O)[C@H](Cc1ccccc1)NC(=O)[C@H](CCCNC(=N)N)NC(=O)[C@@H](N)CCC(N)=O)C(C)(C)S)[C@@H](C)O`, in that order: 3.2 µM and 0.23 µM.
For `CC(C)C[C@H](NC(=O)CNC(=O)CNC(=O)[C@H](Cc1ccc(C(C)(C)C)cc1)NC(=O)[C@H](Cc1cnc[nH]1)NC(=O)CNC(=O)[C@@H](NC(=O)[C@@H](NC(=O)[C@H](Cc1ccccc1)NC(=O)[C@H](CCCNC(=N)N)NC(=O)[C@@H](N)CCC(N)=O)C(C)(C)S)[C@@H](C)O)C(=O)N[C@@H](Cc1ccc(O)cc1)C(=O)N1CCC[C@H]1C(=O)N[C@@H](CS)C(=O)O`, in experiment [1], the IC50 was more than 125 µM. The compound further registered a Kd in experiment [2] of 230 µM.
With `CC(C)C[C@H](NC(=O)CNC(=O)CNC(=O)[C@H](Cc1ccccc1)NC(=O)[C@H](Cc1cnc[nH]1)NC(=O)CNC(=O)[C@@H](NC(=O)[C@H](CS)NC(=O)[C@H](Cc1ccccc1)NC(=O)[C@H](C)NC(=O)[C@@H](N)CCC(N)=O)[C@@H](C)O)C(=O)N[C@@H](Cc1ccc(O)cc1)C(=O)N1CCC[C@H]1C(=O)N[C@@H](CS)C(=O)N[C@@H](CC(N)=O)C(=O)NCC(=O)N1CCC[C@H]1C(=O)O`, in experiment [1], the IC50 stood at 23 µM. In addition, in experiment [2], the Kd is 7.7 µM.
As to `CC(C)C[C@@H](C(=O)N[C@@H](Cc1ccc(O)cc1)C(=O)N1CCC[C@H]1C(=O)N[C@@H](CS)C(=O)N[C@@H](CC(N)=O)C(=O)NCC(=O)N1CCC[C@H]1C(=O)O)N(C)C(=O)CNC(=O)[C@@H](Cc1ccccc1)NC(=O)[C@H](Cc1ccccc1)NC(=O)[C@H](Cc1cnc[nH]1)NC(=O)CNC(=O)[C@@H](NC(=O)[C@@H](NC(=O)[C@H](Cc1ccccc1)NC(=O)[C@H](CCCNC(=N)N)NC(=O)[C@@H](N)CCC(N)=O)C(C)(C)S)[C@@H](C)O`, in experiment [1], the IC50 was 1.3 µM. In experiment [2], this compound had a Kd of 0.24 µM.
In turn, `CC(C)C[C@H](NC(=O)CNC(=O)CNC(=O)[C@H](Cc1ccccc1)NC(=O)[C@H](Cc1cnc[nH]1)NC(=O)CNC(=O)[C@@H](NC(=O)[C@@H](NC(=O)[C@H](Cc1ccccc1)NC(=O)[C@H](CCCN=C(N)N)NC(=O)[C@@H](N)CCC(N)=O)C(C)(C)S)[C@@H](C)O)C(=O)N[C@@H](Cc1ccc(O)cc1)C(=O)N1CCC[C@H]1C(=O)N[C@H](C(=O)N[C@@H](CC(N)=O)C(=O)NCC(=O)N1CCC[C@H]1C(=O)O)C(C)(C)S` gave a half-maximal inhibitory concentration (IC50) in experiment [1] of 2 µM. For the same compound, in experiment [2], the affinity, expressed as Kd, was 0.37 µM.
For `CC(C)C[C@H](NC(=O)CNC(=O)CNC(=O)[C@H](Cc1ccccc1)NC(=O)[C@H](Cc1cnc[nH]1)NC(=O)CNC(=O)[C@@H](NC(=O)[C@H](CS)NC(=O)[C@H](Cc1ccccc1)NC(=O)[C@H](CCCN=C(N)N)NC(=O)[C@@H](N)CCC(N)=O)[C@@H](C)O)C(=O)N[C@@H](Cc1ccc(O)cc1)C(=O)N1CCC[C@H]1C(=O)N[C@@H](CS)C(=O)N[C@@H](C)C(=O)NCC(=O)N1CCC[C@H]1C(=O)O`, in that order: 30 µM and 8 µM.
On to `CC(C)C[C@H](NC(=O)CNC(=O)CNC(=O)[C@H](Cc1ccccc1)NC(=O)[C@H](Cc1cnc[nH]1)NC(=O)CNC(=O)[C@@H](NC(=O)[C@H](CCN)NC(=O)[C@H](Cc1ccccc1)NC(=O)[C@H](CCCN=C(N)N)NC(=O)[C@@H](N)CCC(N)=O)[C@@H](C)O)C(=O)N[C@@H](Cc1ccc(O)cc1)C(=O)N1CCC[C@H]1C(=O)N[C@@H](CCC(=O)O)C(=O)N[C@@H](CC(N)=O)C(=O)NCC(=O)N1CCC[C@H]1C(=O)O` (H-QRF[Dab]TGHFGGLYPENGP-OH), for which the IC50 in experiment [1] was 81 µM. In addition, in experiment [2], the Kd was determined as 4.8 µM.
In experiment [1], `Cc1ccccc1C[C@H](NC(=O)[C@H](Cc1cnc[nH]1)NC(=O)CNC(=O)[C@@H](NC(=O)[C@@H](NC(=O)[C@H](Cc1ccccc1)NC(=O)[C@H](CCCNC(=N)N)NC(=O)[C@@H](N)CCC(N)=O)C(C)(C)S)[C@@H](C)O)C(=O)NCC(=O)NCC(=O)N[C@@H](CC(C)C)C(=O)N[C@@H](Cc1ccc(O)cc1)C(=O)N1CCC[C@H]1C(=O)N[C@@H](CS)C(=O)N[C@@H](CC(N)=O)C(=O)NCC(=O)N1CCC[C@H]1C(=O)O` came in with an IC50 of 1 µM. Moreover, the equilibrium dissociation constant (Kd) in experiment [2] stood at 0.2 µM.
Taken in the same sequence, the figures for `CC(C)C[C@H](NC(=O)CNC(=O)CNC(=O)[C@H](CCc1ccccc1)NC(=O)[C@H](Cc1cnc[nH]1)NC(=O)CNC(=O)[C@@H](NC(=O)[C@@H](NC(=O)[C@H](Cc1ccccc1)NC(=O)[C@H](CCCNC(=N)N)NC(=O)[C@@H](N)CCC(N)=O)C(C)(C)S)[C@@H](C)O)C(=O)N[C@@H](Cc1ccc(O)cc1)C(=O)N1CCC[C@H]1C(=O)N[C@@H](CS)C(=O)N[C@@H](CC(N)=O)C(=O)NCC(=O)N1CCC[C@H]1C(=O)O` were 80 µM and 7.8 µM.
Regarding `CC(C)C[C@H](NC(=O)CNC(=O)CNC(=O)[C@H](Cc1ccccc1)NC(=O)[C@H](C)NC(=O)CNC(=O)[C@@H](NC(=O)[C@H](CS)NC(=O)[C@H](Cc1ccccc1)NC(=O)[C@H](CCCNC(=N)N)NC(=O)[C@@H](N)CCC(N)=O)[C@@H](C)O)C(=O)N[C@@H](Cc1ccc(O)cc1)C(=O)N1CCC[C@H]1C(=O)N[C@@H](CS)C(=O)N[C@@H](CC(N)=O)C(=O)NCC(=O)N1CCC[C@H]1C(=O)O`, in experiment [1], the IC50 is more than 125 µM. Also, the Kd in experiment [2] was more than 250 µM.
Take `CC(C)C[C@H](NC(=O)CNC(=O)CNC(=O)[C@@H]1Cc2ccccc2CN1C(=O)[C@H](Cc1cnc[nH]1)NC(=O)CNC(=O)[C@@H](NC(=O)[C@@H](NC(=O)[C@H](Cc1ccccc1)NC(=O)[C@H](CCCNC(=N)N)NC(=O)[C@@H](N)CCC(N)=O)C(C)(C)S)[C@@H](C)O)C(=O)N[C@@H](Cc1ccc(O)cc1)C(=O)N1CCC[C@H]1C(=O)N[C@@H](CS)C(=O)N[C@@H](CC(N)=O)C(=O)NCC(=O)N1CCC[C@H]1C(=O)O`: the IC50 in experiment [1] is more than 125 µM. Also, the Kd in experiment [2] was more than 250 µM.
The compound `CC(C)C[C@H](NC(=O)CNC(=O)CNC(=O)[C@H](Cc1ccccc1)NC(=O)[C@H](Cc1cnc[nH]1)NC(=O)CNC(=O)[C@@H](NC(=O)[C@H](CCC(=O)O)NC(=O)[C@H](Cc1ccccc1)NC(=O)[C@H](CCCNC(=N)N)NC(=O)[C@@H](N)CCC(N)=O)[C@@H](C)O)C(=O)N[C@@H](Cc1ccc(O)cc1)C(=O)N1CCC[C@H]1C(=O)N[C@@H](CCCCN)C(=O)N[C@@H](CC(N)=O)C(=O)NCC(=O)N1CCC[C@H]1C(=O)O` registered an IC50 in experiment [1] of 100 µM. In experiment [2], this compound displayed a Kd of 27 µM.
In turn, `CC(C)C[C@H](NC(=O)[C@H]1CCCN1C(=O)[C@@H](Cc1ccccc1)NC(=O)[C@H](Cc1ccccc1)NC(=O)[C@H](Cc1cnc[nH]1)NC(=O)CNC(=O)[C@@H](NC(=O)[C@@H](NC(=O)[C@H](Cc1ccccc1)NC(=O)[C@H](CCCN=C(N)N)NC(=O)[C@@H](N)CCC(N)=O)C(C)(C)S)[C@@H](C)O)C(=O)N[C@@H](Cc1ccc(O)cc1)C(=O)N1CCC[C@H]1C(=O)N[C@@H](CS)C(=O)N[C@@H](CC(N)=O)C(=O)NCC(=O)N1CCC[C@H]1C(=O)O` returned an IC50 in experiment [1] of 5.9 µM. Further, the Kd in experiment [2] is 0.72 µM.
On to `CC(C)C[C@H](NC(=O)CNC(=O)CNC(=O)[C@H](Cc1ccccc1)NC(=O)[C@H](Cc1cnc[nH]1)NC(=O)CNC(=O)[C@H](C)NC(=O)[C@H](CS)NC(=O)[C@H](Cc1ccccc1)NC(=O)[C@H](CCCN=C(N)N)NC(=O)[C@@H](N)CCC(N)=O)C(=O)N[C@@H](Cc1ccc(O)cc1)C(=O)N1CCC[C@H]1C(=O)N[C@@H](CS)C(=O)N[C@@H](CC(N)=O)C(=O)NCC(=O)N1CCC[C@H]1C(=O)O` (H-QRFCAGHFGGLYPCNGP-OH), for which the IC50 in experiment [1] was 30 µM. This compound gave a Kd in experiment [2] of 4.9 µM.
`CC(C)C[C@H](NC(=O)CNC(=O)CNC(=O)[C@H](C)NC(=O)[C@H](Cc1cnc[nH]1)NC(=O)CNC(=O)[C@@H](NC(=O)[C@H](CS)NC(=O)[C@H](Cc1ccccc1)NC(=O)[C@H](CCCNC(=N)N)NC(=O)[C@@H](N)CCC(N)=O)[C@@H](C)O)C(=O)N[C@@H](Cc1ccc(O)cc1)C(=O)N1CCC[C@H]1C(=O)N[C@@H](CS)C(=O)N[C@@H](CC(N)=O)C(=O)NCC(=O)N1CCC[C@H]1C(=O)O` (H-QRFCTGHAGGLYPCNGP-OH) displayed a concentration for half-maximal inhibition (IC50) in experiment [1] of more than 125 µM. The dissociation constant (Kd) in experiment [2] was more than 250 µM.
The compound `CC(C)C[C@H](NC(=O)CNC(=O)CNC(=O)[C@H](Cc1ccccc1)NC(=O)[C@H](Cc1cnc[nH]1)NC(=O)CNC(=O)[C@@H](NC(=O)[C@@H](NC(=O)[C@H](Cc1ccccc1)NC(=O)[C@H](CCCNC(=N)N)NC(=O)[C@@H](N)CCC(N)=O)C(C)(C)S)[C@@H](C)O)C(=O)N[C@@H](Cc1cccnc1)C(=O)N1CCC[C@H]1C(=O)N[C@@H](CS)C(=O)N[C@@H](CC(N)=O)C(=O)NCC(=O)N1CCC[C@H]1C(=O)O` yielded an IC50 in experiment [1] of 92 µM. Further, in experiment [2], binding was characterised by a dissociation constant (Kd) of 34 µM.
